Diaphorase act: compounds boosting diaphorase resazurin reduction – biochemical, uHTS, resorufin fluorescence, counter-screen for diaphorase-coupled primary assays, primary screen | Diaphorase/resazurin coupled assay, 16 min; stronger effect = higher value; 1 = vehicle wells, 0 = NADH-free wells | activation factor at 20 µM | 190,000 compounds, 0.005% hits | AID 1229, 2008;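 active = diaphorase activity raised at least twofold by the compound at 20 µM; inactive = activation factor below 2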
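Material: purified diaphorase enzyme from Clostridium kluyveri / Medium: HEPES pH 7.4 buffer with MgCl2 and Tween 20 / Schedule: enzyme reaction of 16 min at room temperature / Measured by: resorufin fluorescence, excitation 544 nm, emission 590 nm / Evaluation: rise in resorufin formation, marking diaphorase activation or chemical reduction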
PfGluPho inh: PfG6PD enzyme inhibitors, primary screen, biochemical, fluorescence intensity, uHTS | 350,000 compounds, 0.78% hits | PfGluPho enzyme, NADPH resazurin-diaphorase fluorescence | glucose-6-phosphate dehydrogenase-6-phosphogluconolactonase (Plasmodium falciparum 3D7) | inhibition, % at 20 µM;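 active = inhibition reaching at least a set limit at 20 µM in the primary screen, cut at about 59% in these data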;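 note: 0% = DMSO wells with substrate and 100% = DMSO wells lacking glucose-6-phosphate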
G6PDH CS: L. mesenteroides G6PDH inhibitors, counter-screen for G6PDH-coupled screening assays, biochemical, Leuconostoc mesenteroides enzyme. 200,000 compounds, 0.12% hits. glucose-6-phosphate dehydrogenase [Leuconostoc mesenteroides]. Purified L. mesenteroides G6PDH, diaphorase/resazurin coupled fluorescence, 45 min. inhibition, % at 5 µM; in the data active = inhibition above about 50%
Diaphorase inh: diaphorase inhibitors and chemical oxidizers, primary screen, counter-screen for diaphorase-coupled primary assays, biochemical, uHTS, resorufin fluorescence. diaphorase resazurin-to-resorufin fluorescence, NADH, 16 min; bacterial (C. kluyveri) enzyme, not human. 190,000 compounds, 0.69% hits. inhibition, % at 20 µM;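 active = primary screen inhibition at 20 µM above a set limit, cut at about 50% in these data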;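 note: plate controls were DMSO with full reaction for no effect and wells lacking NADH for full effect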
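material = Clostridium kluyveri diaphorase enzyme | amount = 0.14 U/mL diaphorase, enzyme working solution | schedule = incubation 16 min, room temperature | detection = fluorescence of resorufin formed from resazurin, Ex 544/Em 590 nm | benchmarks = positive control minus NADH, DMSO neutral control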
HKDC1 inhibitor: HKDC1 hexokinase inhibitors, primary screen, biochemical, fluorescence, uHTS; recombinant HKDC1, G6PDH/diaphorase resazurin coupled fluorescence; inhibition, % at 20 µM; 340,000 compounds, 0.16% hits; AID 493160, 2011;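 active = inhibition above about 35% when tested at 20 µM, limit read from the data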;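 note: plate controls were DMSO wells with enzyme for no effect and DMSO wells lacking enzyme for full effect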
Target sequence (Q2TB90 whole entry, looked up): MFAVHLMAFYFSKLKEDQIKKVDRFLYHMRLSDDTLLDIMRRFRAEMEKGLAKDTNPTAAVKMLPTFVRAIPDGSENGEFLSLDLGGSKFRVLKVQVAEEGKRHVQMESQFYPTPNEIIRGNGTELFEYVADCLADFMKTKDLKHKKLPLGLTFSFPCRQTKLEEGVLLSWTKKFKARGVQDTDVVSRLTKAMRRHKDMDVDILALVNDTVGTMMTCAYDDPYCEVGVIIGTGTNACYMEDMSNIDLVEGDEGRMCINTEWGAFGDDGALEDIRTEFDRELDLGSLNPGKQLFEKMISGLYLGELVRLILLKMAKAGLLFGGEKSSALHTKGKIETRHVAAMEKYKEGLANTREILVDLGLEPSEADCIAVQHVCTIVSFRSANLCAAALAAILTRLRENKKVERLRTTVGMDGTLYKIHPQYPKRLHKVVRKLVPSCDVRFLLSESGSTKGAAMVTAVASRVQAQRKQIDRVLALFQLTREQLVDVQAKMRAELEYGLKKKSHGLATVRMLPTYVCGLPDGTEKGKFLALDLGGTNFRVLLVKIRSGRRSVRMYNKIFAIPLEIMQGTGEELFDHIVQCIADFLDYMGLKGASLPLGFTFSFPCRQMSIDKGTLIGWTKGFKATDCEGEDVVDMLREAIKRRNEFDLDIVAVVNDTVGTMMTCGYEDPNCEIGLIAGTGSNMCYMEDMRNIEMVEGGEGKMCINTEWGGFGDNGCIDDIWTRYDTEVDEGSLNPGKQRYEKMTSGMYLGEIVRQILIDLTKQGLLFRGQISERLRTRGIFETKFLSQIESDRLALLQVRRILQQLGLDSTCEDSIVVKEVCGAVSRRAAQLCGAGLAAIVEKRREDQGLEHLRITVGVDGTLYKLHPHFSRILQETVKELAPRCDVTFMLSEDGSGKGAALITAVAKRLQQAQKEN
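Test system: HK5 enzyme. Quantity: 5 µg/mL HK5 final. Reagent: glucose and ATP substrates. Schedule: 90 min reaction incubation at room temperature, dark. Technique: resazurin-to-resorufin fluorescence via G6PDH and diaphorase coupling, 525/613 nm. Control set: DMSO wells with and without enzyme mix.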
The depositor's hits bear a star; . = not tested or not shown. Compounds with a hit are over-represented: about 1.2% of the library has one in this group of screens.

SMILES	Diaphorase act	PfGluPho inh	G6PDH CS	Diaphorase inh	HKDC1 inhibitor
CC1(C)N=C(N)N=C(N)N1c1ccc(OCC(=O)N2CCOCC2)c(Cl)c1	.	-1	.	.	.
N#Cc1cccc(N=c2ssnc2Cl)c1	0.7	80*	4	28	-13
Cc1ccc([C@H]2C[C@H](O)[C@@H](n3cc(C4CC4)nn3)CN2Cc2cccs2)cc1	.	30	.	.	.
O=C(COc1ccccc1)c1cn(CC(=O)N2CCCC2)c2ccccc12	0.1	2	-1	94*	-3
O=C(CSc1nc2c(cnn2-c2ccc(F)cc2)c(=O)[nH]1)N1CCCc2ccccc21	0.4	-41	0	63*	5
CNc1ccccc1	.	-6	.	.	0
CCCCOC(=O)Cn1c(=N)n(CCN2CCOCC2)c2ccccc21	.	0	.	.	-4
COc1ccc2nc3n(c(=O)c2c1)-c1ncccc1C(=O)NC3Cc1ccccc1 (configuration not stated)	.	21	.	.	.
Cc1cc(N2CCN(C(=O)c3ccco3)CC2)c2ccccc2n1	.	-4	.	.	1
Cc1nc(N)sc1-c1csc(Nc2ccc(S(N)(=O)=O)cc2)n1	.	45	.	.	-3
CC(=O)Nc1cccc(NC(=O)C2CCCO2)c1 (configuration not stated)	.	32	.	.	.
Cc1cccc(Cn2cnc3c(sc4nc(C)cc(C)c43)c2=O)c1	.	5	.	.	-6
C[C@H](CO)N1C[C@H](C)[C@@H](CN(C)Cc2ccccn2)Oc2ncc(-c3ccccc3)cc2C1=O	.	31	.	.	.
Cc1c(Cc2ccccc2)c(=O)oc2c(O)c(O)ccc12	0.3	-9	40	73*	9
CN(/C=C/C(=C\C=[N+](C)c1ccccc1)OCCCS(=O)(=O)[O-])c1ccccc1	0.4	-9	17	59*	-3
COc1ccc(CCCc2nnc(SCC(=O)Nc3cc(C)c(C)cc3Br)o2)cc1	0.9	3	-4	13	-6
COc1ccccc1OCC(=O)NNC(=O)c1ccc2c(=O)n3c(nc2c1)CCC3	.	8	.	.	3
CCOC(=O)c1sc(NC(=O)c2cc(-c3ccc(C)cc3)nc3ccccc23)c(C#N)c1C	0.8	55	-8	21	-7
Cc1ccc(-c2nc3c(c(=O)c4ccccc4n3C)c(=O)n2-c2ccc(F)cc2)cc1	.	-4	.	.	4
Cc1oc2c(c1C(=O)NCc1cccnc1)C(=O)c1ccccc1C2=O	1	103*	59*	0	27
COc1cccc(/C=N/Nc2ccc([N+](=O)[O-])cn2)c1O	.	-14	.	.	36*
C[C@@H]1CNC(=O)c2c(C(=O)Nc3ccc(CNC(=O)OC(C)(C)C)cc3)ncn21	.	5	.	.	.
C/C(Cn1cnc([N+](=O)[O-])n1)=N\NC(=O)c1ccccc1O	1	11	11	-4	-5
N#CC1=C(N)SC(N)=C(C#N)C1CCC1CCCCC1	0.5	.	-3	54*	.
CC1(C)CC(=O)C(CC(=O)c2ccccc2)=C(NN=C(N)N)C1	.	7	.	.	.
SMILES	Diaphorase act	PfGluPho inh	G6PDH CS	Diaphorase inh	HKDC1 inhibitor
O=C(CCl)Nc1ccccc1Sc1ccc(Cl)cc1	0.9	87*	17	6	12
O=C(CC(C(=O)O)c1c[nH]c2ccccc12)c1ccccc1 (configuration not stated)	0.2	-18	6	78*	-1
C#CCOCCOCCOCCNc1nc(N2CCN(C(=O)CCCCCCCCCCNC(=O)[C@H]([C@@H](C)CC)n3cc(CCCCN=C(N)N)nn3)CC2)nc(N2CCN(C(=O)CCCCCCCCCCNC(=O)[C@H](CCCCN)n3cc(C)nn3)CC2)n1	.	72*	.	.	10
O=[N+]([O-])c1ccccc1NC(=S)N/N=C/c1ccc(O)c(O)c1	0.3	0	11	72*	-3
C/C=C(\C)C(=O)NCCN1C2=NC[C@@H](Cc3ccccc3)N2C[C@@H]1Cc1ccc(OC)cc1	.	-4	.	.	-2
CC(NC(=O)c1ccc(NC2=NC3CS(=O)(=O)CC3S2)cc1)c1ccccc1 (configuration not stated)	.	-7	.	.	-5
COc1cccc(CNC[C@H]2O[C@@H](n3ccc(N)nc3=O)[C@H](O)[C@@H]2O)c1OCc1ccc(F)cc1Cl	.	13	.	.	.
Cc1ccc(-n2c(C)cc(C(=O)NS(=O)(=O)c3ccc(C)cc3)c2C)cc1	0.9	-30	-3	13	0
COc1cc(/C=N/NC(=O)C(Cc2c[nH]c3ccccc23)NC(=O)OCC(C)C)cc([N+](=O)[O-])c1OCc1ccccc1 (configuration not stated)	0.3	-4	15	71*	8
O=C(NCCCn1ccnc1)c1cc(-c2cccc(O)c2)on1	.	-15	.	.	-4
CC1=C(C#N)C(=O)NC(=O)/C1=C\c1ccc(-c2cc(C)c(C)cc2[N+](=O)[O-])o1	0.4	30	28	61*	23
O=C(O)C1OC(Oc2c(-c3ccc(O)c(O)c3)oc3cc(O)cc(O)c3c2=O)C(O)C(O)C1O (configuration not stated)	0.5	-26	36	55*	3
C[C@H]1Cn2cnc(C(=O)NCc3ccc(CNC(=O)OC(C)(C)C)cc3)c2C(=O)N1	.	1	.	.	.
CN(C)/C=C1\Oc2ccc3ccccc3c2C1=O	0.3	30	34	70*	12
CCCCC(NC(=O)Cc1c(C)c2cc3c(C)c(C)oc3c(C)c2oc1=O)C(=O)O (configuration not stated)	.	-25	.	.	2
CCOC(=O)C1=C(O)c2ccccc2C(=O)/C1=C\c1ccc(C)cc1	0.5	96*	51*	49	67*
Cc1ccc(-c2ccc(=O)n(CC(=O)NCCN3CCCCC3C)n2)cc1 (configuration not stated)	0.5	-10	10	53*	-4
O=[N+]([O-])c1ccc(C(=S)N2CCN(c3ccc(F)cc3)CC2)cc1	1	54	11	4	-8
NC(=O)Nc1ccc(C(=O)OCC(=O)N2CCc3ccccc3C2)cc1	.	-5	.	.	-6
Cc1sc(NC(=S)Nc2ccc(F)cc2)c(C(N)=O)c1C	0.4	20	12	58*	-6
CC(=O)Oc1cc2oc(=O)cc(C)c2cc1OC(C)=O	0.5	-20	45	52*	0
O=C1c2cccc3c([N+](=O)[O-])ccc(c23)C(=O)N1c1nccs1	0.7	60*	9	27	18
CC(C)(C)N=C1C([N+](=O)[O-])=CC=C2C1=NC1(CCCCC1)N2O	0.2	25	39	76*	12
CCN(CC)S(=O)(=O)c1ccc(C(=O)NCCc2cc3c(OC)ccc(OC)c3[nH]c2=O)cc1	0.8	29	14	24	28
C[C@@H]1CN([C@H](C)CO)C(=O)CCCn2nncc2CO[C@H]1CN(C)S(=O)(=O)c1cccc(F)c1	.	8	.	.	.
COc1cc(C(=O)Nc2cccc3ncccc23)cc(OC)c1OC	1	-9	20	0	0
CC(/C=N/n1c(-c2ccco2)n[nH]c1=S)=C\c1ccccc1	0.5	1	-11	50*	13
COc1cc(C=C2CN(C)C(=O)C2=O)ccc1O	.	36	.	.	.
